The source made the active and inactive calls.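 The calls were made as follows: active = inhibition of 30% or more at any tested concentration; inactive = the rest.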

One test deals with M1-family alanyl aminopeptidase PfA-M1 [Plasmodium falciparum 3D7]. The experiment in a line: inhibition of malaria M1 alanyl aminopeptidase – biochemical, QFRET, H-Leu-NHMec substrate, dose response (AID 588686). Particulars: recombinant PfM1AAP, H-Leu-NHMec fluorogenic cleavage. The essentials:
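Assay system: recombinant PfM1AAP enzyme. Medium: Tris buffer pH 7.5 with 2 mM CoCl2. Also added: fluorogenic substrate H-Leu-NHMec at 0.1 mM final. Incubation: 90 min reaction at room temperature. Measured by: released NHMec fluorescence, excitation 370 nm, emission 460 nm. Read-out basis: % inhibition and fitted IC50. Replicates: each concentration tested in triplicate.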
As a reminder, the IC50 is the concentration needed to halve the response being measured. Regarding `CC(C)(C)c1ccc(-c2ccc(S(=O)(=O)N3CCC(C(=O)NCc4ccc5c(c4)OCO5)CC3)s2)cc1`, the concentration for half-maximal inhibition (IC50) was 49.9 µM. Still for that read-out and setting: next, `O=C(NCc1ccc2c(c1)OCO2)C1CCN(S(=O)(=O)c2ccc(-c3cncc4ccccc34)s2)CC1`: 11.4 µM. `CN(C)c1ccc(CNC(=O)C2CCN(S(=O)(=O)c3ccc(Br)s3)CC2)cc1`: the IC50 was 23.8 µM.

The same test, now with this note: recombinant PfM1AAP, H-Leu-NHMec fluorogenic cleavage; at 100 µM (top of the series).
With `CC[C@H](C)[C@H](NS(=O)(=O)c1ccc(Br)s1)C(=O)O`, the inhibition entry is “inactive”. The same measure, in the same setting: under `CC[C@H](C)[C@H](NS(=O)(=O)c1ccc(Br)s1)C(=O)NCc1ccc(F)cc1` stands “inactive”; under `CC[C@H](C)[C@H](NC(=O)c1ccc(C(C)(C)C)cc1)C(=O)NCc1ccc(C(F)(F)F)cc1`, “inactive”. In the case of `O=C(NCc1ccc2c(c1)OCO2)C1CCN(S(=O)(=O)c2ccc(-c3cccc(F)c3)s2)CC1`, the inhibition entry was “inactive”. `COc1ccc(-c2ccc(S(=O)(=O)N3CCC(C(=O)NCc4ccc5c(c4)OCO5)CC3)s2)cc1`: the inhibition result was “inactive”.

With `CC[C@H](C)[C@H](NS(=O)(=O)c1ccc(Br)s1)C(=O)NCc1ccc(C(F)(F)F)cc1`, the inhibition entry is “inactive”. Take `COc1cccc(-c2ccc(S(=O)(=O)N3CCC(C(=O)NCc4ccc5c(c4)OCO5)CC3)s2)c1`: the inhibition result was “inactive”. Same read-out and setting: next, `CC[C@H](C)[C@H](NS(=O)(=O)c1cccs1)C(=O)NCc1ccc(F)cc1`: “inactive”. Still for that read-out and setting: next, `CC[C@H](C)[C@H](NC(=O)c1ccc([N+](=O)[O-])cc1)C(=O)NCc1ccccc1`: “inactive”; `O=C(NCc1ccc2c(c1)OCO2)C1CCN(S(=O)(=O)c2ccc(-c3ccccc3)s2)CC1`: “inactive”. As to `CC[C@H](C)[C@H](NC(=O)c1ccc([N+](=O)[O-])cc1)C(=O)NCc1ccc(C(F)(F)F)cc1`, the inhibition entry is “inactive”. Turning to `CC(=O)Nc1cccc(-c2ccc(S(=O)(=O)N3CCC(C(=O)NCc4ccc5c(c4)OCO5)CC3)s2)c1`, the inhibition result was “inactive”. Regarding `CC[C@H](C)[C@H](NC(=O)c1ccc([N+](=O)[O-])cc1)C(=O)NCc1ccc(F)cc1`, the inhibition result is “inactive”.

For the origin of these results see PubChem BioAssay AID588686 (Southern Research Specialized Biocontainment Screening …, 2011).
